Two compounds from ChEMBL document CHEMBL4414562, “Discovery of the First in Vivo Active Inhibitors of the Soluble Epoxide Hydrolase Phosphatase Domain” (J Med Chem, 2019) can be followed below.

Structures are written as SMILES. The source made the active and inactive calls. No cut-off for these calls is given here.

The target of assay [1] is T1, Peroxisome proliferator-activated receptor gamma (Homo sapiens) (UniProt P37231).
T1 sequence (whole entry): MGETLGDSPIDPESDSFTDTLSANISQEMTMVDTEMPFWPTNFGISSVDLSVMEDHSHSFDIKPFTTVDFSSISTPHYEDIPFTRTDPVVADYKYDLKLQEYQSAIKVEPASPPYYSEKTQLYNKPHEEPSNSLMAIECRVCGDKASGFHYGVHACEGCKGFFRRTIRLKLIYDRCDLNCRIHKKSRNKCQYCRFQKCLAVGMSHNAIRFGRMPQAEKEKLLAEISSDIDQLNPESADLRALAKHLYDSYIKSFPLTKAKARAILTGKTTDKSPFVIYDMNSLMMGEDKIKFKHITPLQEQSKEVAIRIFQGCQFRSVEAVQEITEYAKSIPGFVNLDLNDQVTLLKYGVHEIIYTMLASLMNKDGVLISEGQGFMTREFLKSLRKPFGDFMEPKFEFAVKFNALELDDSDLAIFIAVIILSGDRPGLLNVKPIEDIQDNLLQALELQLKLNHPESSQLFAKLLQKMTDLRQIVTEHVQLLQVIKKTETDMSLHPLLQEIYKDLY
Put plainly: Activation of Gal4-fused human PPARgamma LBD transfected in HEK293T cells at 10 uM after 12 to 14 hrs by luciferase reporter gene assay. Type of assay: cell-based. Summed up:
(§1)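 Gal4–human nuclear receptor LBD fusion (pFA-CMV-hNR-LBD) co-transfected with pFR-Luc and pRL-SV40 (Lipofectamine LTX) into HEK293T cells seeded the day before. 5 h post-transfection, compound added in Opti-MEM with 0.1% DMSO and incubated 12−14 h. Dual-Glo firefly/Renilla luciferase read. Activation expressed relative to reference agonist at 1 μM. Triplicates, ≥3 independent experiments.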
(In a reporter assay the amount or activity of a reporter protein is the signal.)

Assay [2] addresses T2, Bifunctional epoxide hydrolase 2 (Mus musculus, UniProt P34914).
T2 sequence (P34914 whole entry): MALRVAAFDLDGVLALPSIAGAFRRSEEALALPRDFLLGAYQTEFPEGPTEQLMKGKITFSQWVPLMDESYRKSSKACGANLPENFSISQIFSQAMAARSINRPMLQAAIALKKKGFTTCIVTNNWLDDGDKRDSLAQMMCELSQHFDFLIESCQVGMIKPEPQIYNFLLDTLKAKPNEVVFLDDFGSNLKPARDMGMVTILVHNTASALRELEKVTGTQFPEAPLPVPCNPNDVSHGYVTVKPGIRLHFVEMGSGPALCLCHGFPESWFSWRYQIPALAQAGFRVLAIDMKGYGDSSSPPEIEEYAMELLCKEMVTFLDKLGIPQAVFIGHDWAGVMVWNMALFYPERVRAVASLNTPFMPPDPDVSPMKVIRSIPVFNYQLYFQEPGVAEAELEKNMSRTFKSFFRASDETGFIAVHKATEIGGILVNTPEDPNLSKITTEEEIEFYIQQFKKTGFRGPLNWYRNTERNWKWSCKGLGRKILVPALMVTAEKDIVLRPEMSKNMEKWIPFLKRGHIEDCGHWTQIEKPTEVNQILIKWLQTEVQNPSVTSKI
Put plainly: Inhibition of hydrolase activity of full length mouse soluble epoxide hydrolase pre-incubated for 30 mins before PHOME substrate addition by fluorescence based assay. Summed up:
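Hydrolase assay with 0.1 μM full-length enzyme in Bis-Tris pH 7 containing 0.1 mg/mL BSA and 0.01% Triton X-100. […] Reaction started with PHOME (50 μM final). 6-Methoxynaphthaldehyde fluorescence (ex 330/em 465 nm) read every minute for 45 min. Triplicates.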

Assay [3] concerns the target T3, Retinoic acid receptor RXR-alpha (Homo sapiens) (UniProt P19793).
T3 sequence (whole entry): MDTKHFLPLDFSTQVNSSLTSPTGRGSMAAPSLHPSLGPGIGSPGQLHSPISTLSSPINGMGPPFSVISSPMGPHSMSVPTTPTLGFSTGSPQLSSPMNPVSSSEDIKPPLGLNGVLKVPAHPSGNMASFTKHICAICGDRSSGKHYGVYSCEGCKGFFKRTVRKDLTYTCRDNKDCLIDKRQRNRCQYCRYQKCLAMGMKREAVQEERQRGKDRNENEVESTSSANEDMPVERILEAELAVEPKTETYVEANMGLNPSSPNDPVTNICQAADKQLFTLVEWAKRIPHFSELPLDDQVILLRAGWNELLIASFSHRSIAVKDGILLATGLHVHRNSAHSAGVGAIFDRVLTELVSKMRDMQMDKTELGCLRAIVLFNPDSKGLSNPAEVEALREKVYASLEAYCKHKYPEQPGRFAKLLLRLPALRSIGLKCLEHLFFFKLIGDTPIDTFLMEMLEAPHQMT
Put plainly: Activation of Gal4-fused human RXRalpha LBD transfected in HEK293T cells at 10 uM after 12 to 14 hrs by luciferase reporter gene assay. Type of assay: cell-based. Summed up:
as §1

Assay [4] deals with T4, Peroxisome proliferator-activated receptor delta (Homo sapiens) (UniProt Q03181).
T4 sequence (whole entry): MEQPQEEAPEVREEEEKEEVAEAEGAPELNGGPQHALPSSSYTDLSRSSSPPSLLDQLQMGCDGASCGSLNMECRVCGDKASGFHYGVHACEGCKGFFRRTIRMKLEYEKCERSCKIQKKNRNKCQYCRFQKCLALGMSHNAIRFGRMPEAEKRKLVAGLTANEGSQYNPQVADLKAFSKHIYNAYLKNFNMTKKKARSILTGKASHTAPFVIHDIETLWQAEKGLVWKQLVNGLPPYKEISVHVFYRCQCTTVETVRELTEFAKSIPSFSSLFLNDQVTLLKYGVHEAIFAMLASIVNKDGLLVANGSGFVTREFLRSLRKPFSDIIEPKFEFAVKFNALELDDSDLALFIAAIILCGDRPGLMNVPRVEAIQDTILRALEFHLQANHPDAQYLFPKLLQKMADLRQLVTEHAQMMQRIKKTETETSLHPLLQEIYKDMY
Description: Activation of Gal4-fused human PPARbeta/delta LBD transfected in HEK293T cells at 10 uM after 12 to 14 hrs by luciferase reporter gene assay. Type of assay: cell-based. Summed up: as §1

As for `O=C(O)CCCc1nc(-c2ccc(Cl)c(Cl)c2)c(-c2ccccc2)o1`, the values for the Activity in assay [1] and in assay [3] were 29% and 77%, respectively. The IC50 in assay [2] was greater than 30 µM. The result in assay [4] was inactive.

Take `O=C(O)CCc1nc(-c2ccccc2)c(-c2ccccc2)o1` [OXAPROZIN]: the result in assay [1] and in assay [4] was inactive. In assay [2], this compound showed an IC50 greater than 300 µM. The Activity in assay [3] stood at 14.4%.

For orientation: IC50 means the concentration needed to halve the response being measured. A lower IC50 goes with greater potency in that assay.
